Screening results from PubChem.
C2C12 statin: suppressors of simvastatin-induced myotoxicity in C2C12 myotubes; 330,000 compounds, 0.78% hits; rescue of ATP level, % at 7.49 µM; AID 602340; ATP luminescence, 48 h; scaled: DMSO 0, geranylgeraniol control 100;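 active means mean ATP rescue above about 67%, or every replicate alone reaching that limit, limit read from the data, passing the limit was not always enough; inconclusive means no clear call, values can overlap the other calls; inactive means mean under the limit and some replicate under it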;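 further: myotubes were challenged with 10 µM simvastatin during compound exposure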
E-selectin induc: induces E-selectin expression in human endothelial cells; HUVEC E-selectin immunofluorescence imaging; normalized: neutral wells 0, TNF-alpha wells 100; 260,000 compounds, 0.37% hits; activation, % at 7.58 µM;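 active means mean E-selectin-positive cell signal at least 10% of the positive control, reached in at least 60% of replicates, without over 20% cell loss; inconclusive means no rule given, readout overlaps actives, possibly toxicity-flagged; inactive means the rest, including those meeting only one limit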
Target sequence (P16581 whole entry, looked up): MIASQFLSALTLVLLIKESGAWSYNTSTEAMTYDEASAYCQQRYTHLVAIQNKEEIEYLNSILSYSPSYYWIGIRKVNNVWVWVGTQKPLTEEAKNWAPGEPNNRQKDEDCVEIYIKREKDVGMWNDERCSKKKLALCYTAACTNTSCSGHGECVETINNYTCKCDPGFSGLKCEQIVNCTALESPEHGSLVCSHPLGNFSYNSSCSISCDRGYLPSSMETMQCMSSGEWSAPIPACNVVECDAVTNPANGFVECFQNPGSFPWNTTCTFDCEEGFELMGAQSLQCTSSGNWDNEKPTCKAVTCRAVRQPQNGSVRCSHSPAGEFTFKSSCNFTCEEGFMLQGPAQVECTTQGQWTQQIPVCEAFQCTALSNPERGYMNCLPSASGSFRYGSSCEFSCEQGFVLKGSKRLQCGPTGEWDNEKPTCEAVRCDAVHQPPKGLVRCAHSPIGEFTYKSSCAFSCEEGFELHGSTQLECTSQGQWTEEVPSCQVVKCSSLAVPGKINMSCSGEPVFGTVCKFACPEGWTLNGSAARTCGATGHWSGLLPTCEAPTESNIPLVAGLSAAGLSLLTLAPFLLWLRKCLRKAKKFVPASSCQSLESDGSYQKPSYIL
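Read-out basis: % PE-positive cells; Test system: HUVEC primary endothelial cells; Technique: immunofluorescence imaging; Dosing: single-point compound dose.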
DENV2 CPE: protects cells from dengue virus 2 cytopathic effect | DENV2-infected cells, cytopathic effect rescue, plate reader | 350,000 compounds, 1.7% hits | CPE inhibition, % at 9.99 µM; in the data active means CPE inhibition above about 20%, passing the limit was not always enough; inconclusive means no clear call, values can overlap the other calls; tested in BHK-21 cells;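 further: 0% = median of neutral control wells and 100% = median of positive control wells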
* = called active by the depositor; ? = inconclusive; / = not tested or not shown; ! = a repeat was not active. Hits are enriched below; roughly 2.2% of the tested compounds scored in any of these assays.

SMILES	C2C12 statin	E-selectin induc	DENV2 CPE
O=C(NCc1ccco1)C1CCCN(c2ncnc3c2nc2n3CCCCC2)C1 (centres undefined)	6	/	25*
Cc1cc(NC(=O)c2ccc(F)cc2F)n(-c2nc3ccccc3[nH]2)n1	-20	/	-1
COCC#Cc1cnc2c(c1)C(=O)N([C@H](C)CO)C[C@@H](C)[C@H](CN(C)S(=O)(=O)c1cn(C)cn1)O2	6	0	-5
COc1ccc(NC(=O)Cn2cc(C#N)c3ccccc32)cc1	/	2	-4
CO[C@@H]1CN(C)C(=O)c2ccc(NC(=O)Nc3cccc(F)c3)cc2OC[C@@H](C)N(C(=O)Nc2c(C)noc2C)C[C@H]1C	-12	0	63*
COc1ccc(S(=O)(=O)N(C)C[C@@H]2Oc3c(NS(=O)(=O)c4ccc(C)cc4)cccc3C(=O)N([C@H](C)CO)C[C@H]2C)cc1	/	0	43*
Cc1ccc(S(=O)(=O)N(C)C[C@H]2Oc3cc(C#Cc4ccncc4)ccc3S(=O)(=O)N([C@@H](C)CO)C[C@H]2C)cc1	-37	/	64*
O=C(C[C@@H]1CC[C@@H](NS(=O)(=O)c2ccc(F)cc2)[C@@H](CO)O1)N1CCc2ccccc2C1	-1	2	8
C[C@H]1CN([C@@H](C)CO)C(=O)c2cc(NC(=O)c3ccncc3)ccc2O[C@@H]1CN(C)Cc1ccc(C(=O)O)cc1	-1	/	5
COc1ccc(Cl)cc1NC(=O)C(C)Sc1nncn1C (centres undefined)	131*	/	/
CCNC(=O)[C@H]1[C@H](CO)[C@H]2Cn3c(ccc(-c4ccccc4F)c3=O)[C@@H]1N2CC	2	0	1
CN(C)CCCNC(=O)C[C@@H]1CC[C@@H]2[C@H](COC[C@@H](O)CN2S(=O)(=O)c2ccc(F)cc2)O1	3	0	2
C=CCn1c(CCCNC(=O)C(C)(C)C)nc2ccccc21	20	0	-1
COc1ccc(-c2ccc3c(c2)[C@@H]2[C@@H](CCN2S(=O)(=O)c2ccc(OC)cc2)[C@@H](CO)N3C)cc1	-89	0	7
COc1ccc(S(=O)(=O)N(C)C[C@@H]2Oc3ccc(NC(=O)c4ccncc4)cc3C(=O)N([C@H](C)CO)C[C@@H]2C)cc1	17	18	-3
Cc1noc(C)c1S(=O)(=O)Nc1ccc2c(c1)CC(=O)N([C@@H](C)CO)C[C@H](C)[C@H](CN(C)C(=O)NC1CCCCC1)O2	-7	4	4
Cc1noc(C)c1NC(=O)Nc1ccc2c(c1)CC(=O)N([C@@H](C)CO)C[C@H](C)[C@@H](CN(C)C(=O)Nc1ccccc1)O2	-13	0	83*
COc1ccc(S(=O)(=O)N(C)C[C@@H]2Oc3ccc(NS(=O)(=O)c4ccccc4)cc3C(=O)N([C@H](C)CO)C[C@H]2C)cc1	5	0	133*
COc1ccc(S(=O)(=O)Nc2ccc3c(c2)C(=O)N([C@H](C)CO)C[C@@H](C)[C@@H](CN(C)C)OCCCC[C@H](C)O3)cc1	/	0	1
CC(C)NC(=O)Nc1ccc2c(c1)C(=O)N([C@@H](C)CO)C[C@@H](C)[C@@H](CN(C)S(=O)(=O)c1ccccc1)OCCCC[C@@H](C)O2	/	0	-4
C[C@H]1CN([C@@H](C)CO)C(=O)Cc2cc(NS(C)(=O)=O)ccc2O[C@@H]1CN(C)Cc1ccc(Oc2ccccc2)cc1	2	169*	9
C[C@H](CO)N1C[C@H](C)[C@H](CN(C)C(=O)Nc2ccc(F)cc2)Oc2ccc(NS(=O)(=O)c3cn(C)cn3)cc2CC1=O	5	0	1
CCCNC(=O)N1CC2(CN(S(=O)(=O)c3cccc(OC)c3)C2)c2c(n(C)c3cc(OC)ccc23)[C@H]1CO	/	0	41*
O=c1cc(-c2ccncc2)oc2ccccc12	115*	/	/
Cc1cc(-c2nc3ncccc3o2)ccc1N	100*	/	/
SMILES	C2C12 statin	E-selectin induc	DENV2 CPE
COc1ccc(S(=O)(=O)Nc2ccc3c(c2)CC(=O)N([C@@H](C)CO)C[C@H](C)[C@H](CN(C)Cc2ccccc2)O3)cc1	54	/	2
COCC(=O)N1CCCCN2[C@H](CO)[C@H](c3ccc(-c4ccc(F)cc4)cc3)[C@@H]2C1	/	0	-8
O=C(c1cccc(-c2nnc(-c3ccccc3)o2)c1)N1CCCCCC1	8	/	/
C[C@@H]1CN([C@H](C)CO)C(=O)c2cccc(NC(=O)Nc3ccccc3)c2O[C@H]1CN(C)Cc1ccncc1	8	0	-7
COc1ccc(CN(C)C[C@@H]2OCCCC[C@@H](C)Oc3ccc(NS(=O)(=O)c4ccc(F)cc4)cc3C(=O)N([C@H](C)CO)C[C@H]2C)cc1	/	/	11
Cc1ccc(C(=O)N2CCSCC2)cc1	103*	/	-4
C[C@H]1CN([C@@H](C)CO)C(=O)Cc2cc(NC(=O)CCN3CCOCC3)ccc2O[C@@H]1CN(C)C(=O)NC1CCCCC1	-8	0	-4
CSc1nsc(/C=C/Nc2ccc(F)cc2)c1C#N	/	/	-2
O=S1(=O)CC(N2CCSCC2)CN1Cc1cn(Cc2ccc(Cl)cc2)nn1 (centres undefined)	/	0	-5
O=C(C[C@H]1CC[C@H]2[C@@H](COC[C@@H](O)CN2S(=O)(=O)c2cccc(Cl)c2)O1)NCCCN1CCOCC1	3	0	-7
Cc1noc(C)c1S(=O)(=O)Nc1ccc2c(c1)C(=O)N([C@H](C)CO)C[C@H](C)[C@H](CN(C)Cc1ccc(C(=O)Nc3ccccc3N)cc1)O2	/	0	24*
COC(=O)c1nn(-c2ccccc2)nc1-c1nn(-c2ccccc2)nc1C(=O)OC	6	/	/
Cc1ccc(S(=O)(=O)Nc2ccc3c(c2)C(=O)N([C@@H](C)CO)C[C@@H](C)[C@@H](CN(C)C(=O)Nc2ccc(C(F)(F)F)cc2)OCCCC[C@@H](C)O3)cc1	/	0	4
COc1ccc(S(=O)(=O)N(C)C[C@@H]2OCCCC[C@@H](C)Oc3ccc(NC(=O)c4ccccc4)cc3C(=O)N([C@@H](C)CO)C[C@@H]2C)cc1	/	0	29*
COc1cccc(NC(=O)N[C@H]2CC[C@@H](CC(=O)N3CCOCC3)O[C@@H]2CO)c1	-10	-1	1
Cc1cnc(CNC(=O)C2CCC(=O)N(Cc3ccc(Cl)cc3)C2)[nH]1 (centres undefined)	6	-1	72*
O=C(C1CCOCC1)N1CC(=O)N2[C@H](CO)[C@H](c3ccc(-c4ccccc4F)cc3)[C@@H]2C1	/	0	9
N#Cc1cccc(-c2ccc([C@@H]3[C@@H](CO)N4CCCCN(C(=O)Nc5ccc(F)cc5)C[C@@H]34)cc2)c1	/	0	1
Cc1noc(C)c1NC(=O)NCC[C@@H]1CC[C@@H](NC(=O)c2ccccc2)[C@H](CO)O1	2	0	5
O=C(C[C@H]1C=C[C@H](NC(=O)c2cccnc2)[C@@H](CO)O1)NCCN1CCCCC1	2	0	/
N#C[C@@H]1[C@@H](c2ccc(C#Cc3ccccc3F)cc2)[C@H](CO)N1C(=O)C1CCC1	29	0	30*
CCOC(=O)[C@@H]1[C@H]2COc3cc(OC)ccc3[C@H]2N2C(=O)N(c3cccc(F)c3)C(=O)[C@]12C	3	1	104*
Cc1nc(C(=O)NC2CCOCC2)sc1C1(C)CC(c2cccc([N+](=O)[O-])c2)=NO1 (centres undefined)	-4	0	44*
